Experimental data: ChEMBL document CHEMBL3758168, “Hybrid triazoles: Design and synthesis as potential dual inhibitor of growth and efflux inhibition in tuberculosis” (Eur J Med Chem, 2016)
In brackets after ≈: the same amount, converted by molar mass.

Key:
[1] = test system: Mycobacterium tuberculosis; experiment: Anti-tubercular activity against Mycobacterium tuberculosis H37Rv ATCC 27294T after 7 days by mircodilution method; type: functional; conditions: 168 h
Procedure, shortened: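 H37Rv grown static in MB7H9 + 10% OADC at 37 °C to OD600 0.8, then diluted to about 10^5 cells/ml. Mixed 1:1 with two-fold serial dilutions in MB7H9/OADC and incubated 7 days at 37 °C. MTT added to final 2.5% and plates incubated overnight. MIC is the lowest concentration with no colour change. Run in triplicate.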

[2] = test system: Mycolicibacterium smegmatis; experiment: Anti-tubercular activity against Mycobacterium smegmatis MC2 155 ATCC 700084 after 3 days by microdilution method; type: functional; conditions: MC2 155 ATCC 700084, 72 h
Procedure, shortened: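 M. smegmatis mc2155 grown in MB7H9 + 10% OADC at 37 °C with shaking to OD600 0.8. Inoculum set to 0.5 McFarland, diluted 1:100, and mixed 1:1 with two-fold serial dilutions in MB7H9. Plates incubated 3 days at 37 °C with growth and sterility controls. MIC taken as the lowest concentration with no visible growth.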

[3] = Cytotoxicity against human MDM assessed as cell viability after 3 days by Alamar blue dye-based fluorocytometric analysis relative to control; conditions: 72 h

Compound: NCC[C@H](O)C(=O)N[C@@H]1C[C@H](N)[C@@H](O[C@H]2O[C@H](CN)[C@@H](O)[C@H](O)[C@H]2O)[C@H](O)[C@H]1O[C@H]1O[C@H](CO)[C@@H](O)[C@H](N)[C@H]1O [AMIKACIN]
- MIC [1]: 2 µg/mL (≈ 3.42 µM)

Compound: CCOC(=O)CSc1nnc(COc2ccccc2C2=NOC(c3ccc(Cl)cc3Cl)C2)n1NC(C)=O (stereo unspecified)
- MIC [2]: > 64 µg/mL

Compound: C/C=C/Sc1nnc(COc2ccccc2C2=NOC(c3ccc(Cl)cc3Cl)C2)n1NC(C)=O (stereo unspecified)
- MIC [2]: 512 µg/mL (≈ 988 µM)

Compound: NNC(=O)c1ccncc1 [ISONIAZID]
- MIC [1]: 0.1 µg/mL (≈ 0.729 µM)

Compound: CCOC(=O)CSc1nnc(COc2ccccc2C2=NOC(c3ccc(Cl)cc3Cl)C2)n1NC(=O)c1ccccc1 (stereo unspecified)
- MIC [2]: 64 µg/mL (≈ 102 µM)

Compound: CO[C@H]1/C=C/O[C@@]2(C)Oc3c(C)c(O)c4c(O)c(c(/C=N/N5CCN(C)CC5)c(O)c4c3C2=O)NC(=O)/C(C)=C\C=C\[C@H](C)[C@H](O)[C@@H](C)[C@@H](O)[C@@H](C)[C@H](OC(C)=O)[C@@H]1C [RIFAMPIN]
- MIC [1]: 1 µg/mL (≈ 1.22 µM)

Compound: CCCCSc1nnc(COc2ccccc2C2=NOC(c3ccc(Cl)cc3Cl)C2)n1NC(=O)CCl (stereo unspecified)
- IC50 [3]: 2.8 µg/mL (≈ 4.92 µM)
- MIC [2]: 32 µg/mL (≈ 56.2 µM)

Compound: C=CCSc1nnc(COc2ccccc2C2=NOC(c3ccc(Cl)cc3Cl)C2)n1NC(=O)CCl (stereo unspecified)
- MIC [2]: 256 µg/mL (≈ 463 µM)

Compound: CC1COc2c(N3CCN(C)CC3)c(F)cc3c(=O)c(C(=O)O)cn1c23 (stereo unspecified) [OFLOXACIN]
- MIC [1]: 2 µg/mL (≈ 5.53 µM)

Compound: CCSc1nnc(COc2ccccc2C2=NOC(c3ccc(Cl)cc3Cl)C2)n1NC(=O)c1ccccc1 (stereo unspecified)
- IC50 [3]: 1.8 µg/mL (≈ 3.17 µM)
- MIC [2]: 4 µg/mL (≈ 7.04 µM)

Compound: C=CCSc1nnc(COc2ccccc2C2=NOC(c3ccc(Cl)cc3Cl)C2)n1NC(C)=O (stereo unspecified)
- MIC [2]: 256 µg/mL (≈ 494 µM)

Compound: Nn1c(S)nnc1COc1ccccc1C1=NOC(c2ccc(Cl)cc2Cl)C1 (stereo unspecified)
- IC50 [3]: 87.3 µg/mL (≈ 200 µM)
- MIC [2]: 2 µg/mL (≈ 4.58 µM)

Compound: CC(=O)Nn1c(COc2ccccc2C2=NOC(c3ccc(Cl)cc3Cl)C2)nnc1Sc1ccccc1 (stereo unspecified)
- MIC [2]: > 512 µg/mL

Compound: O=C(CCl)Nn1c(S)nnc1COc1ccccc1C1=NOC(c2ccc(Cl)cc2Cl)C1 (stereo unspecified)
- IC50 [3]: 3.2 µg/mL (≈ 6.24 µM)
- MIC [2]: 16 µg/mL (≈ 31.2 µM)

Compound: CCCCSc1nnc(COc2ccccc2C2=NOC(c3ccc(Cl)cc3Cl)C2)n1NC(C)=O (stereo unspecified)
- IC50 [3]: 2.6 µg/mL (≈ 4.86 µM)
- MIC [2]: 32 µg/mL (≈ 59.9 µM)

Compound: CSc1nnc(COc2ccccc2C2=NOC(c3ccc(Cl)cc3Cl)C2)n1NC(=O)CCl (stereo unspecified)
- IC50 [3]: 2.7 µg/mL (≈ 5.12 µM)
- MIC [2]: 32 µg/mL (≈ 60.7 µM)

Compound: CC(=O)Nn1c(S)nnc1COc1ccccc1C1=NOC(c2ccc(Cl)cc2Cl)C1 (stereo unspecified)
- IC50 [3]: 1.3 µg/mL (≈ 2.72 µM)
- MIC [2]: 8 µg/mL (≈ 16.7 µM)

Compound: CCOC(=O)CC(=O)CSc1nnc(COc2ccccc2C2=NOC(c3ccc(Cl)cc3Cl)C2)n1NC(C)=O (stereo unspecified)
- MIC [2]: 512 µg/mL (≈ 844 µM)

Compound: CCOC(=O)CC(=O)CSc1nnc(COc2ccccc2C2=NOC(c3ccc(Cl)cc3Cl)C2)n1NC(=O)c1ccccc1 (stereo unspecified)
- MIC [2]: 512 µg/mL (≈ 766 µM)

Compound: C/C=C/Sc1nnc(COc2ccccc2C2=NOC(c3ccc(Cl)cc3Cl)C2)n1NC(=O)c1ccccc1 (stereo unspecified)
- MIC [2]: 128 µg/mL (≈ 221 µM)

Compound: CSc1nnc(COc2ccccc2C2=NOC(c3ccc(Cl)cc3Cl)C2)n1NC(C)=O (stereo unspecified)
- IC50 [3]: 2.7 µg/mL (≈ 5.48 µM)
- MIC [2]: 32 µg/mL (≈ 65 µM)

Compound: CCSc1nnc(COc2ccccc2C2=NOC(c3ccc(Cl)cc3Cl)C2)n1NC(=O)CCl (stereo unspecified)
- MIC [2]: 512 µg/mL (≈ 947 µM)

Compound: O=C(Nn1c(S)nnc1COc1ccccc1C1=NOC(c2ccc(Cl)cc2Cl)C1)c1ccccc1 (stereo unspecified)
- IC50 [3]: 1.7 µg/mL (≈ 3.15 µM)
- MIC [2]: 32 µg/mL (≈ 59.2 µM)

Compound: CCCCSc1nnc(COc2ccccc2C2=NOC(c3ccc(Cl)cc3Cl)C2)n1NC(=O)c1ccccc1 (stereo unspecified)
- IC50 [3]: 2.5 µg/mL (≈ 4.19 µM)
- MIC [2]: 64 µg/mL (≈ 107 µM)

Compound: C/C=C/Sc1nnc(COc2ccccc2C2=NOC(c3ccc(Cl)cc3Cl)C2)n1NC(=O)CCl (stereo unspecified)
- MIC [2]: > 512 µg/mL

Compound: CC(C)CSc1nnc(COc2ccccc2C2=NOC(c3ccc(Cl)cc3Cl)C2)n1NC(=O)CCl (stereo unspecified)
- MIC [2]: 1020 µg/mL (≈ 1800 µM)

Compound: CCOC(=O)CC(=O)CSc1nnc(COc2ccccc2C2=NOC(c3ccc(Cl)cc3Cl)C2)n1NC(=O)CCl (stereo unspecified)
- MIC [2]: 128 µg/mL (≈ 200 µM)

Compound: CCOC(=O)CSc1nnc(COc2ccccc2C2=NOC(c3ccc(Cl)cc3Cl)C2)n1NC(=O)CCl (stereo unspecified)
- MIC [2]: 128 µg/mL (≈ 214 µM)

Compound: CC(=O)Nn1c(COc2ccccc2C2=NOC(c3ccc(Cl)cc3Cl)C2)nnc1SCC(C)C (stereo unspecified)
- MIC [2]: > 256 µg/mL

Compound: O=C(Nn1c(COc2ccccc2C2=NOC(c3ccc(Cl)cc3Cl)C2)nnc1Sc1ccccc1)c1ccccc1 (stereo unspecified)
- MIC [2]: 256 µg/mL (≈ 415 µM)

Compound: CC[n+]1c(-c2ccccc2)c2cc(N)ccc2c2ccc(N)cc21.[Br-] [HOMIDIUM BROMIDE]
- MIC [1]: 12.5 µg/mL

Compound: CSc1nnc(COc2ccccc2C2=NOC(c3ccc(Cl)cc3Cl)C2)n1NC(=O)c1ccccc1 (stereo unspecified)
- IC50 [3]: 2.2 µg/mL (≈ 3.97 µM)
- MIC [2]: 32 µg/mL (≈ 57.7 µM)

Compound: O=C(CCl)Nn1c(COc2ccccc2C2=NOC(c3ccc(Cl)cc3Cl)C2)nnc1Sc1ccccc1 (stereo unspecified)
- MIC [2]: 128 µg/mL (≈ 217 µM)

Compound: CC(C)CSc1nnc(COc2ccccc2C2=NOC(c3ccc(Cl)cc3Cl)C2)n1NC(=O)c1ccccc1 (stereo unspecified)
- MIC [2]: 512 µg/mL (≈ 858 µM)

Compound: C=CCSc1nnc(COc2ccccc2C2=NOC(c3ccc(Cl)cc3Cl)C2)n1NC(=O)c1ccccc1 (stereo unspecified)
- MIC [2]: 128 µg/mL (≈ 221 µM)
